Experimental data as given in ChEMBL document CHEMBL1123382, “Potential tumor- or organ-imaging agents. 27. Polyiodinated 1,3-disubstituted and 1,2,3-trisubstituted triacylglycerols” (J Med Chem, 1986).
Several values for one entry are separate records, joined by “and”; a condition that tells them apart may be missing. Equal values may be shown once.

Tests used:
Rattus norvegicus [1] = assay: Biodistribution in Rat heart after 24 hours of iv administration; type: ADME, organism-based; conditions: in vivo
Outline: (§1)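 125I-labeled compound solubilized in normal saline with Tween-20 and given iv to rats, about 5-30 μCi (9-83 μg) per animal. Three to five rats per time point. Rats killed by exsanguination under ether anesthesia at 5 min, 30 min or 24 h. Organs minced, blotted free of blood and counted for radioiodine. Lines with "per g" are % administered dose per gram ± SEM.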

Rattus norvegicus [2] = assay: Biodistribution in Rat blood after 24 hours of iv administration; type: ADME, organism-based; conditions: in vivo; outline: as §1
Rattus norvegicus [3] = assay: Liver radioactivity after iv administration of compound (30 min) in rats; type: functional, organism-based
Outline: (§2)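 Rats (3-5 per time point) dosed iv with about 5-30 μCi (9-83 μg) of 125I-labeled compound in saline containing Tween-20. Killed by exsanguination under ether at 5 min, 30 min or 24 h. Liver removed, minced, blotted and counted. Values are % administered dose per organ, based on each animal's actual liver weight, ± SEM.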

Rattus norvegicus [4] = assay: Compound (125I labeled) was evaluated for the total radioactivity in low-density lipoprotein 5 min after intravenous administration.; type: functional; set-up: concentration or dose not given beside the values
Outline: (§3)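 Rat plasma taken 5 or 30 min after iv dosing of 125I-labeled compound (saline/Tween-20) and run on polyacrylamide gel electrophoresis. Gels sectioned and each section gamma-counted. Radioactivity in each band (stacking gel, lipoproteins, albumin, below-albumin) is given as % of total radioactivity applied to the gel.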

Rattus norvegicus [5] = assay: Compound (125I labeled) was evaluated for the total radioactivity in high-density lipoprotein, at 30 min after intravenous administration.; type: functional; outline: as §3
Rattus norvegicus [6] = assay: Biodistribution in Rat lung after 30 minutes of iv administration; type: ADME, organism-based; conditions: in vivo, 0.5 h; outline: as §1
Rattus norvegicus [7] = assay: Biodistribution in Rat lung after 24 hours of iv administration; type: ADME, organism-based; conditions: in vivo; outline: as §1
Rattus norvegicus [8] = assay: Liver radioactivity after iv administration of compound (24 h) in rats; type: functional, organism-based; outline: as §2
Rattus norvegicus [9] = assay: (§4) Biodistribution in Rat liver after 30 minutes of iv administration; type: ADME, organism-based; conditions: in vivo, 0.5 h; outline: as §1
Rattus norvegicus [10] = assay: Biodistribution in Rat liver after 24 hours of iv administration; type: ADME, organism-based; conditions: in vivo; outline: as §1
Rattus norvegicus [11] = assay: Compound was evaluated for the lipid soluble radioactivity extracted from rat liver at 24 hr after intravenous administration.; type: functional
Outline: (§5)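 Liver and plasma taken 0.5 or 24 h after iv dosing of 125I-labeled compound in rats (n = 3-5). Extracted by a modified Folch procedure; value is % lipid (CHCl3/MeOH)-extractable radioactivity ± SEM. Extracts run on TLC in hexane/ethyl acetate 5:2 against unlabeled standard, then 1-cm strips counted to give % parent compound.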

Rattus norvegicus [12] = assay: Compound (125I labeled) was evaluated for the total radioactivity in albumin at 30 min after intravenous administration.; type: functional; set-up: concentration or dose not given beside the values; outline: as §3
Rattus norvegicus [13] = assay: Biodistribution in Rat blood after 30 minutes of iv administration; type: ADME, organism-based; conditions: in vivo, 0.5 h; outline: as §1
Rattus norvegicus [14] = assay: Compound was evaluated for the lipid soluble radioactivity extracted from rat plasma at 0.5 hr after intravenous administration.; type: functional; outline: as §5
Rattus norvegicus [15] = assay: Evaluated for the total radioactivity in below albumin at 30 min after intravenous administration.; type: functional; outline: as §3
Rattus norvegicus [16] = assay: Biodistribution in Rat heart after 5 minutes of iv administration; type: ADME, organism-based; conditions: in vivo; outline: as §1
Rattus norvegicus [17] = assay: as §4; type: ADME, organism-based; conditions: in vivo, 0.5 h; outline: as §1; remark: listed apart in the source
Rattus norvegicus [18] = assay: Biodistribution in Rat heart after 30 minutes of iv administration; type: ADME, organism-based; conditions: in vivo, 0.5 h; outline: as §1
Rattus norvegicus [19] = assay: Compound (125I labeled) was evaluated for the total radioactivity in stacking gel at 30 min after intravenous administration.; type: functional; outline: as §3
Rattus norvegicus [20] = assay: Biodistribution in Rat lung after 5 minutes of iv administration; type: ADME, organism-based; conditions: in vivo; outline: as §1
Rattus norvegicus [21] = assay: Biodistribution in Rat blood after 5 minutes of iv administration; type: ADME, organism-based; conditions: in vivo; outline: as §1
Rattus norvegicus [22] = assay: Compound (125I labeled) was evaluated for the total radioactivity in high-density lipoprotein 5 min after intravenous administration.; type: functional; outline: as §3
Rattus norvegicus [23] = assay: Compound was evaluated for the lipid soluble radioactivity extracted from rat plasma at 24 hr after intravenous administration.; type: functional; outline: as §5
Rattus norvegicus [24] = assay: Liver radioactivity after iv administration of compound (5 min) in rats; type: functional, organism-based; outline: as §2
Rattus norvegicus [25] = assay: Biodistribution in Rat liver after 5 minutes of iv administration; type: ADME, organism-based; conditions: in vivo; outline: as §1
Rattus norvegicus [26] = assay: Compound was evaluated for the lipid soluble radioactivity extracted from rat liver at 0.5 hr after intravenous administration.; type: functional; outline: as §5
Rattus norvegicus [27] = assay: Compound (125I labeled) was evaluated for the total radioactivity in low-density lipoprotein, at 30 min after intravenous administration.; type: functional; outline: as §3
Rattus norvegicus [28] = assay: Compound (125I labeled)was evaluated for the total radioactivity in stacking gel 5 min after intravenous administration.; type: functional; outline: as §3
Rattus norvegicus [29] = assay: Compound (125I labeled) was evaluated for the total radioactivity in albumin 5 min after intravenous administration.; type: functional; set-up: concentration or dose not given beside the values; outline: as §3
Rattus norvegicus [30] = assay: Biodistribution in Rat heart after 30 minutes of iv administration; per g of tissue; type: ADME, organism-based; conditions: in vivo, 0.5 h; outline: as §1
Rattus norvegicus [31] = assay: Biodistribution in Rat blood after 24 hours of iv administration; per g of tissue; type: ADME, organism-based; conditions: in vivo; outline: as §1
Rattus norvegicus [32] = assay: Biodistribution in Rat blood after 30 minutes of iv administration; per g of tissue; type: ADME, organism-based; conditions: in vivo, 0.5 h; outline: as §1
Rattus norvegicus [33] = assay: Biodistribution in Rat heart after 24 hours of iv administration; per g of tissue; type: ADME, organism-based; conditions: in vivo; outline: as §1
Rattus norvegicus [34] = assay: Biodistribution in Rat blood after 5 minutes of iv administration; per g of tissue; type: ADME, organism-based; conditions: in vivo; outline: as §1
Rattus norvegicus [35] = assay: Biodistribution in Rat lung after 24 hours of iv administration; per g of tissue; type: ADME, organism-based; conditions: in vivo; outline: as §1
Rattus norvegicus [36] = assay: Biodistribution in Rat liver after 24 hours of iv administration; per g of tissue; type: ADME, organism-based; conditions: in vivo; outline: as §1
Rattus norvegicus [37] = assay: Biodistribution in Rat heart after 5 minutes of iv administration; per g of tissue; type: ADME, organism-based; conditions: in vivo; outline: as §1
Rattus norvegicus [38] = assay: Biodistribution in Rat liver after 5 minutes of iv administration; per g of tissue; type: ADME, organism-based; conditions: in vivo; outline: as §1
Rattus norvegicus [39] = assay: (§6) Biodistribution in Rat liver after 30 minutes of iv administration; per g of tissue; type: ADME, organism-based; conditions: in vivo, 0.5 h; outline: as §1
Rattus norvegicus [40] = assay: Biodistribution in Rat lung after 30 minutes of iv administration; per g of tissue; type: ADME, organism-based; conditions: in vivo, 0.5 h; outline: as §1
Rattus norvegicus [41] = assay: as §6; type: ADME, organism-based; conditions: in vivo, 0.5 h; outline: as §1; remark: listed apart in the source
Rattus norvegicus [42] = assay: Biodistribution in Rat lung after 5 minutes of iv administration; per g of tissue; type: ADME, organism-based; conditions: in vivo; outline: as §1
Rattus norvegicus [43] = assay: Compound (125I labeled) was evaluated for the total radioactivity in stacking gel 5 min after intravenous administration.; type: functional; outline: as §3

Structure (SMILES) | Radioactivity (Rattus norvegicus [3]) | Total radioactivity (Rattus norvegicus [4]) [%] | Total radioactivity (Rattus norvegicus [5]) [%] | Radioactivity (Rattus norvegicus [8]) | Extracted (Rattus norvegicus [11]) [%] | Parent compound (Rattus norvegicus [11]) [%] | Total radioactivity (Rattus norvegicus [12]) [%] | Extracted (Rattus norvegicus [14]) [%] | Parent compound (Rattus norvegicus [14]) [%] | Total radioactivity (Rattus norvegicus [15]) | Total radioactivity (Rattus norvegicus [19]) [%] | Total radioactivity (Rattus norvegicus [22]) [%] | Extracted (Rattus norvegicus [23]) [%] | Parent compound (Rattus norvegicus [23]) [%] | Radioactivity (Rattus norvegicus [24]) | Extracted (Rattus norvegicus [26]) [%] | Parent compound (Rattus norvegicus [26]) [%] | Total radioactivity (Rattus norvegicus [27]) [%] | Total radioactivity (Rattus norvegicus [29]) [%] | Total radioactivity (Rattus norvegicus [43]) [%] | other results
CCC(Cc1c(I)cc(I)c(N)c1I)C(=O)OCC(COC(=O)C(CC)Cc1c(I)cc(I)c(N)c1I)OC(=O)C(CC)Cc1c(I)cc(I)c(N)c1I (configuration not stated) | 26 | 33.4 | 55.8 | 66.8 | 91.7 | 92.3 | 5.3 | 90.5 | 89.1 | 0.3% and 1.9% | 9.9 | 48.2 | 83.4 | 75.1 | 22.4 | 89 | 92.9 | 27 | 2.9 | – | Biodistribution (Rattus norvegicus [1]): 0.1%; Biodistribution (Rattus norvegicus [2]): 0.14%; Biodistribution (Rattus norvegicus [6]): 0.67%; Biodistribution (Rattus norvegicus [7]): 0.58%; Biodistribution (Rattus norvegicus [9]): 2.79%; Biodistribution (Rattus norvegicus [10]): 0.18% and 9.19%; Biodistribution (Rattus norvegicus [13]): 3.31%; Biodistribution (Rattus norvegicus [16]): 0.97%; Biodistribution (Rattus norvegicus [17]): 2.79%; Biodistribution (Rattus norvegicus [18]): 0.39%; Biodistribution (Rattus norvegicus [20]): 1.49%; Biodistribution (Rattus norvegicus [21]): 6.95%; Biodistribution (Rattus norvegicus [25]): 0.87% and 3.57%; Total radioactivity (Rattus norvegicus [28]): 15.2%
CCCCCCCCCCCCCCCC(=O)OC(COC(=O)C(CC)Cc1c(I)cc(I)c(N)c1I)COC(=O)C(CC)Cc1c(I)cc(I)c(N)c1I (configuration not stated) | 30.2 | 35.4 | 59.7 | 52.1 | 93.9 | 91.7 | 3.4 | 86 | 82.6 | 0.1% and 0.3% | 6.8 | 55.1 | 82.1 | 77.4 | 18.4 | 88.4 | 86 | 29.7 | 3.2 | 6.2 | Biodistribution (Rattus norvegicus [30]): 0.66%; Biodistribution (Rattus norvegicus [31]): 0.54%; Biodistribution (Rattus norvegicus [32]): 5.17%; Biodistribution (Rattus norvegicus [33]): 0.21%; Biodistribution (Rattus norvegicus [34]): 7.44%; Biodistribution (Rattus norvegicus [35]): 0.33%; Biodistribution (Rattus norvegicus [36]): 0.26% and 0.33%; Biodistribution (Rattus norvegicus [37]): 0.87%; Biodistribution (Rattus norvegicus [38]): 0.84% and 2.9%; Biodistribution (Rattus norvegicus [39]): 4.54%; Biodistribution (Rattus norvegicus [40]): 1.1%; Biodistribution (Rattus norvegicus [41]): 4.54%; Biodistribution (Rattus norvegicus [42]): 1.49%
CCCCCCCCCCCCCCCC(=O)OC(COC(=O)CCc1c(I)cc(I)c(N)c1I)COC(=O)CCc1c(I)cc(I)c(N)c1I | 38.4 | 27.8 | 36.3 | 14.7 | 83.1 | 88 | 2.8 | 62.9 | 90.6 | 0.2% and 1.2% | 19 | 52.8 | 63.7 | 80 | 43.1 | 86.2 | 94.2 | 40.6 | 5 | 14.2 | Biodistribution (Rattus norvegicus [30]): 0.56%; Biodistribution (Rattus norvegicus [31]): 0.31%; Biodistribution (Rattus norvegicus [32]): 4.25%; Biodistribution (Rattus norvegicus [33]): 0.42%; Biodistribution (Rattus norvegicus [34]): 3.48%; Biodistribution (Rattus norvegicus [35]): 0.21%; Biodistribution (Rattus norvegicus [36]): 0.29% and 2.19%; Biodistribution (Rattus norvegicus [37]): 0.43%; Biodistribution (Rattus norvegicus [38]): 0.5% and 6.19%; Biodistribution (Rattus norvegicus [39]): 5.82%; Biodistribution (Rattus norvegicus [40]): 0.94%; Biodistribution (Rattus norvegicus [41]): 5.82%; Biodistribution (Rattus norvegicus [42]): 0.75%
Nc1c(I)cc(I)c(CCCCCCCCCCCCCCCCC(=O)OCC(COC(=O)CCCCCCCCCCCCCCCCc2c(I)cc(I)c(N)c2I)OC(=O)CCCCCCCCCCCCCCCCc2c(I)cc(I)c(N)c2I)c1I | 38.8 | 32.2 | 28.1 | 3 | 73.4 | 9.5 | 46.2 | 70.1 | 29.2 | 7.1% and 6.8% | 3.8 | 32.7 | 54.2 | 20.2 | 54.4 | 50.7 | 15.1 | 15.1 | 20.3 | 6.4 | Biodistribution (Rattus norvegicus [1]): 0.03%; Biodistribution (Rattus norvegicus [2]): 0.06%; Biodistribution (Rattus norvegicus [6]): 0.94%; Biodistribution (Rattus norvegicus [7]): 0.07%; Biodistribution (Rattus norvegicus [9]): 5.28%; Biodistribution (Rattus norvegicus [10]): 0.14% and 0.44%; Biodistribution (Rattus norvegicus [13]): 2.1%; Biodistribution (Rattus norvegicus [16]): 0.74%; Biodistribution (Rattus norvegicus [17]): 5.28%; Biodistribution (Rattus norvegicus [18]): 0.92%; Biodistribution (Rattus norvegicus [20]): 1.08%; Biodistribution (Rattus norvegicus [21]): 4.14%; Biodistribution (Rattus norvegicus [25]): 0.52% and 6.68%
